# Data from ChEMBL document CHEMBL3600382, “A-ring substituted 17β-arylsulfonamides of 17β-aminoestra-1,3,5(10)-trien-3-ol as highly potent reversible inhibitors of steroid sulfatase” (Bioorg Med Chem, 2015).
# Legend:
# [1] = test system: 786-0; test: Cytotoxicity against human 786-0 cells; type: functional
# [2] = test system: MOLT-4; test: Cytotoxicity against human MOLT4 cells; type: functional
# [3] = test system: MDA-MB-435; test: Cytotoxicity against human MDA-MB-435 cells; type: functional
# [4] = test system: RXF 393; test: Cytotoxicity against human RXF393 cells; type: functional
# [5] = test system: NCI-H23; test: Cytotoxicity against human NCI-H23 cells; type: functional
# [6] = test system: ACHN; test: Cytotoxicity against human ACHN cells; type: functional
# [7] = test system: CCRF-CEM; test: Cytotoxicity against human CCRF-CEM cells; type: functional
# [8] = test system: CAKI-1; test: Cytotoxicity against human Caki1 cells; type: functional
# [9] = test system: SN12C; test: Cytotoxicity against human SN12C cells; type: functional
# [10] = test system: OVCAR-8; test: Cytotoxicity against human OVCAR8 cells; type: functional
# [11] = test system: SK-OV-3; test: Cytotoxicity against human SKOV3 cells; type: functional
# [12] = test system: SNB-75; test: Cytotoxicity against human SNB75 cells; type: functional
# [13] = test system: SK-MEL-2; test: Cytotoxicity against human SK-MEL-2 cells; type: functional
# [14] = test system: SF-539; test: Cytotoxicity against human SF539 cells; type: functional
# [15] = test system: M14; test: Cytotoxicity against human M14 cells; type: functional
# [16] = test system: KM12; test: Cytotoxicity against human KM12 cells; type: functional
# [17] = test system: LOX IMVI; test: Cytotoxicity against human LOXIMVI cells; type: functional
# [18] = test system: COLO 205; test: Cytotoxicity against human COLO205 cells; type: functional
# [19] = test system: NCI-H460; test: Cytotoxicity against human NCI-H460 cells; type: functional
# [20] = test system: OVCAR-5; test: Cytotoxicity against human OVCAR5 cells; type: functional
# [21] = test system: SK-MEL-5; test: Cytotoxicity against human SK-MEL-5 cells; type: functional
# [22] = test system: HCC 2998; test: Cytotoxicity against human HCC2998 cells; type: functional
# [23] = test system: HOP-92; test: Cytotoxicity against human HOP92 cells; type: functional
# [24] = test system: SF-295; test: Cytotoxicity against human SF295 cells; type: functional
# [25] = molecular target: T1, Steryl-sulfatase (Homo sapiens, UniProt P08842); test: Inhibition of STS (unknown origin) using 4-MUS as substrate measured over 10 mins by fluorescence assay
# T1 sequence (P08842 whole entry): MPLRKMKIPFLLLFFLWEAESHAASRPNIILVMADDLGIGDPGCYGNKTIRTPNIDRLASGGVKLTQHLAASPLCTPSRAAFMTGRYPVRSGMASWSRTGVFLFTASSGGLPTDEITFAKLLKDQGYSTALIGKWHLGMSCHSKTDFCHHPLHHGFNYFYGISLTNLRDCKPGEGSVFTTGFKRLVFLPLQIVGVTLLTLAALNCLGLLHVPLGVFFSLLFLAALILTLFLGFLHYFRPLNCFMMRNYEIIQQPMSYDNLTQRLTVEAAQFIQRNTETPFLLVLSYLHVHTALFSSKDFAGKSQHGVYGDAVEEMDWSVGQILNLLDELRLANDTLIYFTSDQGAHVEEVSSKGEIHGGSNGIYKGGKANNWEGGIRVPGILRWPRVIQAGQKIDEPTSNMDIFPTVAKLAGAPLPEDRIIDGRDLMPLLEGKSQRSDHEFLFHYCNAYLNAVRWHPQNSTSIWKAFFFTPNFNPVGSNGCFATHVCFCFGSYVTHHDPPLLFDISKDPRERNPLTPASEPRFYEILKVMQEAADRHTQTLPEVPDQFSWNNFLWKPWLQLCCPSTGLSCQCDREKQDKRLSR
# How it was run: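 Purified STS (10 nM final) in 0.1 M Tris-HCl pH 7.0 containing Triton X-100, 4-MUS 200 µM final, and inhibitor at eleven concentrations (5 nM–5 µM). Ex 360/em 460 fluorescence read over 10 min at 24 °C, in quadruplicate, with no-enzyme controls. Vi/V0 from initial rates fit to a slope-factor equation. For tight binders, Ki app is the y-intercept of IC50 vs [E] (10–80 nM).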
# [26] = test system: A498; test: Cytotoxicity against human A498 cells; type: functional
# [27] = test system: OVCAR-3; test: Cytotoxicity against human OVCAR3 cells; type: functional
# [28] = test system: SR; test: Cytotoxicity against human SR cells; type: functional
# [29] = test system: HL-60(TB); test: Cytotoxicity against human HL-60(TB) cells; type: functional
# [30] = test system: T47D; test: Cytotoxicity against human T47D cells; type: functional
# [31] = test system: TK-10; test: Cytotoxicity against human TK10 cells; type: functional
# [32] = Cytotoxicity against human NCI-ADR-RES cells; type: functional
# [33] = test system: MDA-MB-231; test: Cytotoxicity against human MDA-MB-231 cells; type: functional
# [34] = test system: MDA-MB-468; test: Cytotoxicity against human MDA-MB-468 cells; type: functional
# [35] = test system: SF-268; test: Cytotoxicity against human SF268 cells; type: functional
# [36] = test system: A549; test: Cytotoxicity against human A549 cells; type: functional
# [37] = test system: SW-620; test: Cytotoxicity against human SW620 cells; type: functional
# [38] = test system: PC-3; test: Cytotoxicity against human PC3 cells; type: functional
# [39] = test system: IGROV-1; test: Cytotoxicity against human IGROV1 cells; type: functional
# [40] = test system: UACC-62; test: Cytotoxicity against human UACC62 cells; type: functional
# [41] = test system: UACC-257; test: Cytotoxicity against human UACC257 cells; type: functional
# [42] = Cytotoxicity against human Hs578T cells; type: functional; details: Hs-578T
# [43] = test system: BT-549; test: Cytotoxicity against human BT549 cells; type: functional
# [44] = test system: MCF7; test: Cytotoxicity against human MCF7 cells; type: functional
# [45] = test system: NCI-H226; test: Cytotoxicity against human NCI-H226 cells; type: functional
# [46] = Cytotoxicity against human EKVX cells; type: functional
# [47] = test system: RPMI-8226; test: Cytotoxicity against human RPMI8226 cells; type: functional
# [48] = test system: HT-29; test: Cytotoxicity against human HT-29 cells; type: functional
# [49] = test system: U-251; test: Cytotoxicity against human U251 cells; type: functional
structure (smiles),measurement,setting,value
C[C@]12CC[C@@H]3c4ccc(O)c([N+](=O)[O-])c4CC[C@H]3[C@@H]1CC[C@@H]2NS(=O)(=O)c1cccc(Br)c1,GI50,[1],1000 nM
same,GI50,[2],1000 nM
same,GI50,[3],1000 nM
same,GI50,[4],1000 nM
same,GI50,[5],1000 nM
same,GI50,[6],1000 nM
same,GI50,[7],1000 nM
same,GI50,[8],1000 nM
same,GI50,[9],1000 nM
same,GI50,[10],1000 nM
same,GI50,[11],1000 nM
same,GI50,[12],1000 nM
same,GI50,[13],1000 nM
same,GI50,[14],1000 nM
same,GI50,[15],1000 nM
same,GI50,[16],1000 nM
same,GI50,[17],1000 nM
same,GI50,[18],1000 nM
same,GI50,[19],1000 nM
same,GI50,[20],1000 nM
same,GI50,[21],1000 nM
same,GI50,[22],1000 nM
same,GI50,[23],1000 nM
same,GI50,[24],1000 nM
same,IC50,[25],12 nM
same,GI50,[26],1000 nM
same,GI50,[27],1000 nM
same,GI50,[28],1000 nM
same,GI50,[29],1000 nM
same,GI50,[30],2500 nM
same,GI50,[31],1000 nM
same,GI50,[32],1000 nM
same,GI50,[33],1500 nM
same,GI50,[34],2200 nM
same,GI50,[35],1000 nM
same,GI50,[36],1000 nM
same,GI50,[37],1000 nM
same,GI50,[38],1000 nM
same,GI50,[39],1000 nM
same,GI50,[40],1000 nM
same,GI50,[41],1000 nM
same,GI50,[42],2100 nM
same,GI50,[43],1600 nM
same,GI50,[44],1900 nM
same,GI50,[45],1000 nM
same,GI50,[46],1000 nM
same,GI50,[47],1000 nM
same,GI50,[48],1000 nM
same,GI50,[49],1000 nM
C[C@]12CC[C@@H]3c4cc([N+](=O)[O-])c(O)cc4CC[C@H]3[C@@H]1CC[C@@H]2NS(=O)(=O)c1ccc(-c2ccccc2)cc1,IC50,[25],33 nM
